Measured values: paper PMC6606825 (Journal of Ginseng Research, 2018)

Experiment: Pharmacokinetics of CK and its metabolite 20
Format: in vivo, healthy Chinese volunteers
Outline: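 Healthy adults given one oral tablet dose fasting (overnight, or 10 h in a crossover food-effect arm); 30 subjects from the 100/200/400 mg groups were pooled with 24 from 200 mg fasting periods. Plasma was stored at −70°C, extracted with MTBE plus internal standards and assayed by LC-MS/MS. Cmax was observed and AUClast calculated by linear trapezoid, each divided by dose. The metabolite/parent ratio was also calculated. Genotyping used Sequenom MassARRAY, and log-transformed values were compared by one-way ANOVA.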

[1] = ABCC4 rs1151471 CC, n = 2, mean (SD)

## CC(C)=CCC[C@](C)(O)[C@H]1CC[C@]2(C)[C@@H]1[C@H](O)C[C@@H]1[C@@]3(C)CC[C@H](O)C(C)(C)[C@@H]3CC[C@]12C [20(S)-PPD, 20(S)-protopanaxadiol]
ABCB1 rs1045642 AA, mean (SD)
  20(S)-PPD AUClast/D: 0.59 (0.42)
  20(S)-PPD Cmax/D: 0.02 (0.02)
  Ratio 20(S)-PPD/CK AUClast/D: 1.99 (1.55) %
  Ratio 20(S)-PPD/CK Cmax/D: 0.54 (0.42) %
ABCB1 rs1045642 AG, mean (SD)
  20(S)-PPD AUClast/D: 0.87 (0.93)
  20(S)-PPD Cmax/D: 0.03 (0.03)
  Ratio 20(S)-PPD/CK AUClast/D: 5.28 (8.05) %
  Ratio 20(S)-PPD/CK Cmax/D: 1.49 (2.26) %
ABCB1 rs1045642 GG, mean (SD)
  20(S)-PPD AUClast/D: 0.82 (0.62)
  20(S)-PPD Cmax/D: 0.03 (0.02)
  Ratio 20(S)-PPD/CK AUClast/D: 3.23 (2.77) %
  Ratio 20(S)-PPD/CK Cmax/D: 0.80 (0.66) %
ABCB1 rs1128503 AA, mean (SD)
  20(S)-PPD AUClast/D: 0.90 (0.79)
  20(S)-PPD Cmax/D: 0.03 (0.03)
  Ratio 20(S)-PPD/CK AUClast/D: 4.27 (5.15) %
  Ratio 20(S)-PPD/CK Cmax/D: 1.30 (2.07) %
ABCB1 rs1128503 AG, mean (SD)
  20(S)-PPD AUClast/D: 0.77 (0.80)
  20(S)-PPD Cmax/D: 0.03 (0.03)
  Ratio 20(S)-PPD/CK AUClast/D: 4.67 (7.55) %
  Ratio 20(S)-PPD/CK Cmax/D: 1.12 (1.52) %
ABCB1 rs1128503 GG, mean (SD)
  20(S)-PPD AUClast/D: 0.73 (0.70)
  20(S)-PPD Cmax/D: 0.02 (0.02)
  Ratio 20(S)-PPD/CK AUClast/D: 1.89 (0.94) %
  Ratio 20(S)-PPD/CK Cmax/D: 0.46 (0.25) %
ABCB1 rs2032582 AA, mean (SD)
  20(S)-PPD AUClast/D: 0.78 (0.53)
  20(S)-PPD Cmax/D: 0.03 (0.02)
  Ratio 20(S)-PPD/CK AUClast/D: 4.64 (7.42) %
  Ratio 20(S)-PPD/CK Cmax/D: 1.20 (1.55) %
ABCB1 rs2032582 CA, mean (SD)
  20(S)-PPD Cmax/D: 0.03 (0.03)
  Ratio 20(S)-PPD/CK AUClast/D: 4.60 (7.08) %
  Ratio 20(S)-PPD/CK Cmax/D: 1.34 (2.13) %
ABCB1 rs2032582 CC, mean (SD)
  20(S)-PPD AUClast/D: 0.92 (0.62)
  20(S)-PPD Cmax/D: 0.03 (0.02)
  Ratio 20(S)-PPD/CK AUClast/D: 3.50 (2.84) %
  Ratio 20(S)-PPD/CK Cmax/D: 0.74 (0.49) %
ABCC2 rs717620 CC, mean (SD)
  20(S)-PPD AUClast/D: 0.64 (0.51)
  20(S)-PPD Cmax/D: 0.02 (0.02)
  Ratio 20(S)-PPD/CK AUClast/D: 3.02 (4.69) %
  Ratio 20(S)-PPD/CK Cmax/D: 0.77 (0.99) %
ABCC2 rs717620 CT, mean (SD)
  20(S)-PPD AUClast/D: 1.09 (1.02)
  20(S)-PPD Cmax/D: 0.04 (0.04)
  Ratio 20(S)-PPD/CK AUClast/D: 6.00 (7.83) %
  Ratio 20(S)-PPD/CK Cmax/D: 1.65 (2.39) %
ABCC2 rs2273697 GA, mean (SD)
  20(S)-PPD AUClast/D: 0.81 (0.63)
  20(S)-PPD Cmax/D: 0.03 (0.02)
  Ratio 20(S)-PPD/CK AUClast/D: 4.54 (6.68) %
  Ratio 20(S)-PPD/CK Cmax/D: 0.96 (1.36) %
ABCC2 rs2273697 GG, mean (SD)
  20(S)-PPD AUClast/D: 0.83 (0.84)
  20(S)-PPD Cmax/D: 0.03 (0.03)
  Ratio 20(S)-PPD/CK AUClast/D: 4.19 (6.15) %
  Ratio 20(S)-PPD/CK Cmax/D: 1.22 (1.87) %
ABCC2 rs2756109 GG, mean (SD)
  20(S)-PPD AUClast/D: 0.61 (0.41)
  20(S)-PPD Cmax/D: 0.02 (0.02)
  Ratio 20(S)-PPD/CK AUClast/D: 2.42 (1.84) %
ABCC2 rs3740066 CC, mean (SD)
  20(S)-PPD AUClast/D: 0.64 (0.51)
  20(S)-PPD Cmax/D: 0.02 (0.02)
  Ratio 20(S)-PPD/CK AUClast/D: 3.03 (4.8) %
  Ratio 20(S)-PPD/CK Cmax/D: 0.78 (1.02) %
ABCC2 rs3740066 CT, mean (SD)
  20(S)-PPD AUClast/D: 1.06 (0.99)
  20(S)-PPD Cmax/D: 0.04 (0.03)
  Ratio 20(S)-PPD/CK AUClast/D: 5.95 (7.51) %
  Ratio 20(S)-PPD/CK Cmax/D: 1.63 (2.29) %
ABCC2 rs3740066 TT, n = 1
  20(S)-PPD AUClast/D: 0.58 (—)
  20(S)-PPD Cmax/D: 0.01 (—)
  Ratio 20(S)-PPD/CK AUClast/D: 1.04 (—) %
  Ratio 20(S)-PPD/CK Cmax/D: 0.22 (—) %
ABCC3 rs4148416 CC, mean (SD)
  20(S)-PPD AUClast/D: 0.77 (0.69)
  20(S)-PPD Cmax/D: 0.03 (0.02)
  Ratio 20(S)-PPD/CK AUClast/D: 3.64 (5.23) %
  Ratio 20(S)-PPD/CK Cmax/D: 0.90 (1.07) %
ABCC3 rs4148416 CT, mean (SD)
  20(S)-PPD AUClast/D: 0.99 (1.01)
  20(S)-PPD Cmax/D: 0.04 (0.04)
  Ratio 20(S)-PPD/CK AUClast/D: 6.12 (8.47) %
  Ratio 20(S)-PPD/CK Cmax/D: 1.87 (2.85) %
ABCC3 rs4793665 CT, mean (SD)
  20(S)-PPD AUClast/D: 0.61 (0.58)
  20(S)-PPD Cmax/D: 0.02 (0.02)
  Ratio 20(S)-PPD/CK AUClast/D: 2.27 (2.88) %
  Ratio 20(S)-PPD/CK Cmax/D: 0.54 (0.52) %
ABCC3 rs4793665 TT, mean (SD)
  20(S)-PPD AUClast/D: 0.89 (0.82)
  20(S)-PPD Cmax/D: 0.03 (0.03)
  Ratio 20(S)-PPD/CK AUClast/D: 4.86 (6.83) %
  Ratio 20(S)-PPD/CK Cmax/D: 1.32 (1.92) %
ABCC3 rs12051822 GA, mean (SD)
  20(S)-PPD AUClast/D: 1.17 (0.94)
  20(S)-PPD Cmax/D: 0.04 (0.03)
  Ratio 20(S)-PPD/CK AUClast/D: 6.84 (8.31) %
  Ratio 20(S)-PPD/CK Cmax/D: 1.44 (1.56) %
ABCC3 rs12051822 GG, mean (SD)
  20(S)-PPD AUClast/D: 0.74 (0.72)
  20(S)-PPD Cmax/D: 0.03 (0.03)
  Ratio 20(S)-PPD/CK AUClast/D: 3.60 (5.48) %
  Ratio 20(S)-PPD/CK Cmax/D: 1.09 (1.81) %
[1]
  20(S)-PPD AUClast/D: 2.65 (1.59)
  20(S)-PPD Cmax/D: 0.09 (0.03)
  Ratio 20(S)-PPD/CK AUClast/D: 20.61 (14.96) %
  Ratio 20(S)-PPD/CK Cmax/D: 4.33 (2.43) %
ABCC4 rs1151471 TC, mean (SD)
  20(S)-PPD AUClast/D: 0.99 (0.81)
  20(S)-PPD Cmax/D: 0.04 (0.03)
  Ratio 20(S)-PPD/CK AUClast/D: 5.99 (7.30) %
  Ratio 20(S)-PPD/CK Cmax/D: 1.83 (2.49) %
ABCC4 rs1151471 TT, mean (SD)
  20(S)-PPD AUClast/D: 0.58 (0.54)
  20(S)-PPD Cmax/D: 0.02 (0.02)
